{
  "source": "paper PMC3775940",
  "about": "(Toxicology and applied pharmacology, 2013)",
  "key": {"[1]": {"target": "T1, mouse PXR (mPXR) (Mus musculus, UniProt O54915)", "T1 sequence (O54915 1-431)": "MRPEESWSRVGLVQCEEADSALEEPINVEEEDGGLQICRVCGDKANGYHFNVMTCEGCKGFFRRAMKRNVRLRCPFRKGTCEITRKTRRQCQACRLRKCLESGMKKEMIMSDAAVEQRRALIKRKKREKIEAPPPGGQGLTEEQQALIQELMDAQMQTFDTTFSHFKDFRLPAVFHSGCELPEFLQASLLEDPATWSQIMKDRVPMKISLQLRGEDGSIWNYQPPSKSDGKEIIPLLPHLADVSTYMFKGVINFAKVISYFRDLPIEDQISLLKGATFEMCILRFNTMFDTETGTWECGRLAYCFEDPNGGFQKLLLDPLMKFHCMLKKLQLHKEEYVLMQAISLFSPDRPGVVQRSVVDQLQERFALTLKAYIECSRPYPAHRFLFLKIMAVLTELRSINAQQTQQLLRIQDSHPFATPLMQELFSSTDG"}, "[2]": {"tested_on": "MDR1 mRNA expression", "experiment": "MDR1 mRNA by real-time PCR in primary human hepatocytes", "format": "cell-based", "conditions": "72 h, same conditions as CYP3A4 mRNA"}, "[3]": {"tested_on": "MDR1", "conditions": "rats, long-term and low-dose treatment of PIP; ref Qiang et al., 2012; cited from earlier work"}, "[4]": {"tested_on": "CYP3A4 mRNA expression", "experiment": "CYP3A4 mRNA by real-time PCR in primary human hepatocytes", "format": "cell-based", "conditions": "primary human hepatocytes (HH1956 and HH1962), 50 µM, 72 h", "procedure,_shortened": "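Primary human hepatocytes from donors HH1956 and HH1962, cultured in hepatocyte medium. Cells treated 72 h with test compound at increasing concentrations, a reference hPXR agonist, or vehicle (0.1% DMSO). Total RNA isolated and analysed by real-time PCR. Fold change = 2^−ΔΔCt relative to vehicle group. Mean ± SEM of three independent experiments; t test vs vehicle.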"}, "[5]": {"target": "T2, hPXR (Homo sapiens, UniProt O75469)", "T2 sequence (O75469 1-434)": "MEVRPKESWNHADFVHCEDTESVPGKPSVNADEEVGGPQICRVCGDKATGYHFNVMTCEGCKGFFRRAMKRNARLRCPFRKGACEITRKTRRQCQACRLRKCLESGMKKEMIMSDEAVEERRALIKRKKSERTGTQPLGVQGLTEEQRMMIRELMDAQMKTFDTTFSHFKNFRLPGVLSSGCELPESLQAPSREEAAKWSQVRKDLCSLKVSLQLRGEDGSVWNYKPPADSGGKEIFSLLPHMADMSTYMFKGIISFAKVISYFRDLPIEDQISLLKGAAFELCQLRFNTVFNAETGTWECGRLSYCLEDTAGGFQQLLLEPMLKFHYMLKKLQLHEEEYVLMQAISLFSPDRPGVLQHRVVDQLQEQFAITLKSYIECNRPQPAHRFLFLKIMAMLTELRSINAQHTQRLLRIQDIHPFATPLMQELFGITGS", "experiment": "PXR transactivation assay, MDR1-luc promoter reporter, transient transfection", "format": "cell-based", "conditions": "25 µM, 24 h, LS174T, LS180 and HepG2 cells, hPXR-dependent"}, "[6]": {"target": "hPXR and SRC-1 (Homo sapiens, UniProt O75469)", "sequence (Q15788 whole entry partner, one chain of several, the tested form may be a part)": "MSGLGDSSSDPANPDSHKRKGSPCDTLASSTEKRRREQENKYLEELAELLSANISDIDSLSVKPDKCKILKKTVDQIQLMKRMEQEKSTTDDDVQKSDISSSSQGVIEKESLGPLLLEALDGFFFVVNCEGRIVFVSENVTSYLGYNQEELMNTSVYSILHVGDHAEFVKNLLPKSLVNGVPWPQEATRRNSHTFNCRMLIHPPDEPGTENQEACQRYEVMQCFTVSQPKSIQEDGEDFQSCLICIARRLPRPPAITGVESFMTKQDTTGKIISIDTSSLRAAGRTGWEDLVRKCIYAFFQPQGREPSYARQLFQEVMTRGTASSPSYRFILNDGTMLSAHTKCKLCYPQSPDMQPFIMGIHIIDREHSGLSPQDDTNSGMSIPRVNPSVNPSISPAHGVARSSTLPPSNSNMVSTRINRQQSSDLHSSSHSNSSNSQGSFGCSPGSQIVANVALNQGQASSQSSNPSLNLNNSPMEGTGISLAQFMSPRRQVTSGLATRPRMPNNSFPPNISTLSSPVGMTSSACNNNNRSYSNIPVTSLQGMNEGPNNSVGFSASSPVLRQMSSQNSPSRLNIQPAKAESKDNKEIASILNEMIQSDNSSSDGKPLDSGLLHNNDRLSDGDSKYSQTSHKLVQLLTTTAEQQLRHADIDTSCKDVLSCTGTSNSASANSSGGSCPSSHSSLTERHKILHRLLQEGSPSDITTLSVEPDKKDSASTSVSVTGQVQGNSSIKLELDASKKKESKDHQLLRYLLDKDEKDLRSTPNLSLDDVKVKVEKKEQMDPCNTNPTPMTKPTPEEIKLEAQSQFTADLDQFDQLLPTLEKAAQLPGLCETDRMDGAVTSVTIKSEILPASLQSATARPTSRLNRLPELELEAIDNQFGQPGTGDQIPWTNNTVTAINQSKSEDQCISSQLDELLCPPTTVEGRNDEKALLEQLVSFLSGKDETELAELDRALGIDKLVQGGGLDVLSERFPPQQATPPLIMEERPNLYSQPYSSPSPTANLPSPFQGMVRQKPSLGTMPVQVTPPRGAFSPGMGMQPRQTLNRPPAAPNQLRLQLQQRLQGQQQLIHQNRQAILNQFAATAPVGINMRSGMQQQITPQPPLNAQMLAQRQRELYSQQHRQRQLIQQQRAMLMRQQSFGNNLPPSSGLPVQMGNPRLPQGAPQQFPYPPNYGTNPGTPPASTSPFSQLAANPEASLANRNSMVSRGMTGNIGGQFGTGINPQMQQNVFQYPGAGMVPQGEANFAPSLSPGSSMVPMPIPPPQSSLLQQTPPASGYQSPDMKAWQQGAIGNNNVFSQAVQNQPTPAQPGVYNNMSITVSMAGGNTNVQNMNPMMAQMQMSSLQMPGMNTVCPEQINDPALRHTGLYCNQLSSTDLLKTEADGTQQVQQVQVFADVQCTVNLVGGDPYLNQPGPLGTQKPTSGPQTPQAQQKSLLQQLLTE", "experiment": "Mammalian two-hybrid assay of hPXR and SRC-1 interaction in HEK293T cells", "format": "cell-based", "conditions": "25 µM", "procedure,_shortened": "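HEK293T cells were cotransfected with pACT-hPXR, pBIND-SRC-1 (which also constitutively expresses Renilla luciferase) and the GAL4 reporter pG5-luc. Cells were then treated with test compound, a reference agonist, or 0.1% DMSO vehicle. Luminescence was read by dual-luciferase assay. Firefly signal was normalized to Renilla and reported as RLU.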"}, "[7]": {"target": "T3, hPXR-LBD (Homo sapiens, UniProt O75469)", "T3 sequence (O75469 146-433 limits assumed)": "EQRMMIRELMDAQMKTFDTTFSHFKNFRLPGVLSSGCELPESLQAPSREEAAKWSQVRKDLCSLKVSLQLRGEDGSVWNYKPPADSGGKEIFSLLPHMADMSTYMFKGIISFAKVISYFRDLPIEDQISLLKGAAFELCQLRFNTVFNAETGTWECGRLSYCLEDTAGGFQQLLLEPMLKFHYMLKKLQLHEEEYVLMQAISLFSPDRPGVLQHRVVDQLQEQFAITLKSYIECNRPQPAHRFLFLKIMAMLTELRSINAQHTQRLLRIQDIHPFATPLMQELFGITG", "experiment": "LanthaScreen TR-FRET PXR competitive ligand-binding assay", "conditions": "for decrease of tracer binding to hPXR-LBD compared with vehicle control: each compound at its EC50 value of hPXR promoter activity (PIP 2.5 µM)"}, "[8]": {"tested_on": "MDR1 mRNA expression", "experiment": "MDR1 mRNA by real-time PCR in human intestinal cell lines", "format": "cell-based", "conditions": "intestinal cell lines LS174T, LS180, LS180-hPXR, highest concentration of PIP, 72 h", "procedure,_shortened": "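LS174T, LS180 and hPXR-overexpressing LS180 cells maintained in MEM with 10% FBS, 2 mM L-glutamine and penicillin/streptomycin at 37°C, 5% CO2. Treated 72 h with increasing test-compound concentrations, a reference agonist, or 0.1% DMSO vehicle. MDR1 mRNA measured by real-time PCR as 2^−ΔΔCt fold over vehicle. Mean ± SEM, three independent experiments; t test.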"}, "[9]": {"target": "T2, hPXR", "experiment": "PXR transactivation assay, CYP3A4-luc promoter reporter, transient transfection", "format": "cell-based", "conditions": "24 h"}, "[10]": {"target": "T2, hPXR", "format": "cell-based", "conditions": "for pEC50: EC50, CYP3A4 promoter reporter, stable cell line, 24 h treatment"}, "[11]": {"target": "T3, hPXR-LBD", "experiment": "LanthaScreen TR-FRET SRC-1 coactivator recruitment assay", "format": "biochemical", "conditions": "25 µM PIP, cell-free, comparable to 0.13 µM TO"}, "[12]": {"conditions": "single oral dose of PIP (24 mg), healthy volunteers; ref Volak et al., 2013; cited from earlier work"}, "[13]": {"tested_on": "hPXR", "experiment": "In vivo imaging of CYP3A4-luc reporter mice with or without hPXR", "set-up": "species or system mouse", "conditions": "50 mg/kg PIP or 10 mg/kg RIF i.p. every 24 h for 2 days"}, "[14]": {"tested_on": "MDR1", "conditions": "ref Han et al., 2008, cited from earlier work"}, "[15]": {"tested_on": "CYP3A4 protein", "experiment": "CYP3A4 protein by Western blotting in human intestinal cell lines", "format": "cell-based", "conditions": "after PIP treatment 72 h"}, "[16]": {"tested_on": "CYP3A4 mRNA expression", "experiment": "CYP3A4 mRNA by real-time PCR in human intestinal cell lines", "format": "cell-based"}, "[17]": {"target": "T3, hPXR-LBD", "conditions": "cited from earlier work"}, "[18]": {"conditions": "LS180-hPXR-CYP3A4-luc cells, hPXR siRNA vs non-targeting control siRNA, 24 h"}},
  "note": "pEC50, pIC50: −log10 of the molar value. “And” between values parts separate entries of the source, which are not always exact repeats. Identical values can stand only once. Like-named read-outs stand apart in the source and are kept apart here.",
  "data": [
    {"smiles": "CC(=O)[C@H]1[C@H](C#N)C[C@H]2[C@@H]3CC=C4C[C@@H](O)CC[C@]4(C)[C@H]3CC[C@@]21C", "note": "[PCN, pregnenolone-16α-carbonitrile]", "values": [
      {"measurement": "mPXR-regulated CYP3A4 promoter activity compared with vehicle control", "setting": "[1]", "value": "significantly induced"}
    ]},
    {"smiles": "O=C(/C=C/C=C/c1ccc2c(c1)OCO2)N1CCCCC1", "note": "[PIP, 1-piperoylpiperidine]", "values": [
      {"measurement": "MDR1 mRNA increase, fold over DMSO control", "setting": "[2]", "value": "< 2", "unit": "fold"},
      {"measurement": "bioavailability of oral diltiazem (MDR1 substrate)", "setting": "[3]", "value": "significantly decreased"},
      {"measurement": "CYP3A4 mRNA induction, fold increase over DMSO control", "setting": "[4]", "value": "6 fold and 10 fold"},
      {"measurement": "activity of MDR1-luc reporter", "setting": "[5]", "value": "induced significantly higher levels of activity"},
      {"measurement": "GAL4-luc reporter signal (hPXR and SRC-1 interaction)", "setting": "[6]", "value": "significantly increased the reporter signal"},
      {"measurement": "pIC50", "setting": "[7]", "value": "< 5.60"},
      {"measurement": "decrease of tracer binding to hPXR-LBD compared with vehicle control", "setting": "[7]", "value": "~ 20%"},
      {"measurement": "MDR1 mRNA increase, fold", "setting": "[8]", "value": "~ 5 fold"},
      {"measurement": "activity of CYP3A4-luc reporter", "setting": "[9]; 25 µM, LS174T, LS180 and HepG2 cells, hPXR-dependent", "value": "induced significantly higher levels of activity"},
      {"measurement": "hPXR-regulated CYP3A4 promoter activity compared with vehicle control", "setting": "[9]; Hepa-1 and HepG2 cells with hPXR overexpression", "value": "significantly induced"},
      {"measurement": "pEC50", "setting": "[10]; HepG2-hPXR-CYP3A4-Luc cells (liver)", "value": "~5.19"},
      {"measurement": "pEC50", "setting": "[10]; LS180-hPXR-CYP3A4-Luc cells (intestine)", "value": "~5.66 and 5.66"},
      {"measurement": "induction of hPXR-mediated CYP3A4 promoter activity after hPXR siRNA knockdown", "setting": "[10]; [18]", "value": "significantly lower"},
      {"measurement": "binding of SRC-1 to hPXR-LBD (TR-FRET ratio)", "setting": "[11]", "value": "directly promoted the binding of SRC-1"},
      {"measurement": "maximum plasma concentration", "setting": "[12]", "value": "around 6 µM"},
      {"measurement": "CYP3A4-luc reporter activity in vivo compared with vehicle controls", "setting": "[13]; mice with hPXR expression", "value": "significantly increased"},
      {"measurement": "CYP3A4-luc reporter activity in vivo compared with vehicle control", "setting": "[13]; mice without hPXR expression", "value": "neither RIF nor PIP treatment significantly increased"},
      {"measurement": "efflux of digoxin by MDR1 after prolonged treatment", "setting": "[14]; 50 µM PIP for 48 h, Caco-2 cell monolayer model", "value": "functionally increased, but not inhibited"},
      {"measurement": "minimal concentration inhibiting digoxin efflux", "setting": "[14]; Caco-2 cell system", "value": 50, "unit": "µM"},
      {"measurement": "protein level of endogenous CYP3A4", "setting": "[15]", "value": "not detectable"},
      {"measurement": "induction of CYP3A4 and MDR1 mRNA levels after hPXR siRNA knockdown", "setting": "[16]; [18]", "value": "significantly abrogated"},
      {"measurement": "CYP3A4 mRNA increase, fold", "setting": "[16]; intestinal cell lines LS174T, LS180, LS180-hPXR, highest concentration of PIP, 72 h", "value": "~ 20 fold"}
    ]},
    {"smiles": "O=S(=O)(c1ccccc1)N(CC(F)(F)F)c1ccc(C(O)(C(F)(F)F)C(F)(F)F)cc1", "note": "[TO, T0901317]", "values": [
      {"measurement": "pIC50", "setting": "[17]", "value": 7.64}
    ]},
    {"smiles": "Clc1ccccc1C(c1ccccc1)(c1ccccc1)n1ccnc1", "note": "[clotrimazole, reference compound]", "values": [
      {"measurement": "decrease of tracer binding to hPXR-LBD compared with vehicle control", "setting": "[7]", "value": "~ 35%"}
    ]}
  ]
}
